In assay [1] the target is NAD(P)H dehydrogenase [quinone] 1 (Homo sapiens) (UniProt P15559). The assay is described as follows: Kinetic analysis using purified human DT-diaphorase. An outline of the steps:
(§1)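 Purified human DT-diaphorase (4.8 × 10-4 mg) with 1 mM NADH, 55 µM cytochrome c, 0.01 mM dithiothreitol in 0.05 M Tris pH 7.6; quinone in DMSO starts reaction. Run in triplicate at 25 °C, following cytochrome c reduction at 550 nm, no-enzyme background controls. Initial linear rates; KM and Vmax from Hanes plot.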

A further assay deals with HT-29. The assay is described as follows: cytotoxic activity against human colon carcinoma HT-29 cell lines. Format: functional. An outline of the steps: (§2)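 Clonogenic survival: exponentially growing cells suspended at 1.7-2 × 10^5 cells/mL in serum-free MEM/HEPES, exposed 2 h at 37 °C, 5% CO2 to five final drug concentrations (solvent ethanol or DMSO, at most 1%), washed, plated at 2-3 densities, grown 10 days. Crystal violet-stained colonies of ≥50 cells counted; LC99 from log surviving fraction vs concentration.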

Assay [2] has as its target NAD(P)H dehydrogenase [quinone] 1 (Homo sapiens) (UniProt P15559). The assay is described as follows: Ratio of Vmax and Km. Set-up: unit not given here. In short, it runs like this:
as §1

Assay [3] shares this target. The assay is described as follows: Ratio of Kcat and Km. An outline of the steps:
as §1

In a further assay the test system is BE. The assay is described as follows: cytotoxic activity against human colon carcinoma BE cell lines. It counts as functional. An outline of the steps: as §2

NAD(P)H dehydrogenase [quinone] 1 (Homo sapiens), sequence (P15559 whole entry): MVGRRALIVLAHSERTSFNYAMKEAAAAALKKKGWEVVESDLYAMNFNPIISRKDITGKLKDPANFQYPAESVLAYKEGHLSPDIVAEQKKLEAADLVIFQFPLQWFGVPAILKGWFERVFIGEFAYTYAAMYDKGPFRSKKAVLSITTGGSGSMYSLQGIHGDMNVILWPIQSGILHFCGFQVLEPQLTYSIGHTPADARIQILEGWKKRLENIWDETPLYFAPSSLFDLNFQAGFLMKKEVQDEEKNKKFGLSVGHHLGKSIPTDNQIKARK

Turning to `NP(=O)(OCC1=CC(=O)c2ccccc2C1=O)N1CCOCC1` (stereo not drawn), in assay [1], the k cat came to 15 s⁻¹. For the same molecule, the LC99 with HT-29 came out at 89 µM; in the assay on BE, 72 µM. The figures for the Ratio in assay [2] and in assay [3] were 0.83 and 0.16, respectively.

`O=C1C=C(COP(=O)(NCCCl)NCCCl)C(=O)c2ccccc21` yielded a k cat in assay [1] of 88 s⁻¹. Also, the results for the LC99 with HT-29 and with BE were 14 µM and 7.8 µM, respectively. The values for the Ratio in assay [2] and in assay [3] were 2.1 and 2.3, respectively.

Molecule `NP(=O)(OCC1=C(Br)C(=O)c2ccccc2C1=O)N(CCCl)CCCl` (stereo not drawn) came in with a k cat in assay [1] of 97 s⁻¹. For the same molecule, the LC99 stood at 4.1 µM in the assay on HT-29 and 3.3 µM in the assay on BE. For the same molecule, the values for the Ratio in assay [2] and in assay [3] were 2.7 and 3, respectively.

On to `CC(=O)OCC1=CC(=O)c2ccccc2C1=O`, for which the k cat in assay [1] worked out at 280 s⁻¹. Also, the LC99 in the assay on HT-29 is 64 µM; in the assay with BE it was 22 µM. Besides, the figures for the Ratio in assay [2] and in assay [3] were 1.4 and 1.6, respectively.

The molecule `Cn1c(COP(N)(=O)N(CCCl)CCCl)nc2c1C(=O)C=CC2=O` (stereo not drawn) yielded a k cat in assay [1] of 41 s⁻¹. Moreover, the LC99 in the assay with HT-29 worked out at 220 µM; in the assay with BE, 300 µM. Moreover, the Ratio turned out to be 0.4 in assay [2] and 4.5 in assay [3].

Consider `CC1=C(COP(N)(=O)N(CCBr)CCBr)C(=O)c2ccccc2C1=O` (stereo not drawn), for which the k cat in assay [1] was determined as 63 s⁻¹. In addition, the LC99 was 1.7 µM in the assay with HT-29 and 1.2 µM in the assay on BE. For the same molecule, the Ratio in assay [2] worked out at 0.81; in assay [3], 9.1.

Take `CC1=C(COP(=O)(N(C)CCBr)N(C)CCBr)C(=O)c2ccccc2C1=O`: the k cat in assay [1] is 180 s⁻¹. Further, the LC99 with HT-29 is 1.5 µM; with BE, 0.44 µM. Also, the figures for the Ratio in assay [2] and in assay [3] were 0.44 and 0.5, respectively.

Consider `NP(=O)(OCC1=CC(=O)c2ccccc2C1=O)N(CCCl)CCCl` (stereo not drawn), for which the k cat in assay [1] stood at 51 s⁻¹. The results for the LC99 in the assay on HT-29 and in the assay with BE were 11 µM and 13 µM, respectively. Moreover, the Ratio amounted to 1.8 in assay [2] and 2 in assay [3].

`Cn1c(COP(N)(=O)N(CCBr)CCBr)nc2c1C(=O)C=CC2=O` (stereo not drawn) registered a k cat in assay [1] of 66 s⁻¹. The results for the LC99 with HT-29 and in the assay with BE were 130 µM and 120 µM, respectively. For the same molecule, the values for the Ratio in assay [2] and in assay [3] were 0.28 and 3.1, respectively.

As for `CC1=C(COP(N)(=O)N(CCCl)CCCl)C(=O)c2ccccc2C1=O` (stereo not drawn), the k cat in assay [1] amounted to 78 s⁻¹. Further, the LC99 with HT-29 turned out to be 2.1 µM; in the assay on BE, 1 µM. Besides, the figures for the Ratio in assay [2] and in assay [3] were 0.76 and 8.6, respectively.

As for `CC1=CC(=O)c2ccccc2C1=O`, in assay [1], the k cat was 700 s⁻¹. Further, the Ratio in assay [2] was determined as 0.5; in assay [3], 5.8.

On to `CSC1=C(COP(N)(=O)N(CCCl)CCCl)C(=O)c2ccccc2C1=O` (stereo not drawn), for which, in assay [1], the k cat amounted to 72 s⁻¹. The LC99 in the assay with HT-29 came to 4.2 µM; in the assay with BE it was 5.9 µM. The values for the Ratio in assay [2] and in assay [3] were 1.1 and 1.2, respectively.

On to `CN(CCCl)P(=O)(OCC1=CC(=O)c2ccccc2C1=O)N(C)CCCl`, for which the k cat in assay [1] turned out to be 190 s⁻¹. Also, the LC99 in the assay on HT-29 is 4.5 µM; with BE it was 2.8 µM. The Ratio in assay [2] turned out to be 1.2; in assay [3] it was 1.4.

`CN(CCBr)P(=O)(OCC1=CC(=O)c2ccccc2C1=O)N(C)CCBr` had a k cat in assay [1] of 115 s⁻¹. Besides, the LC99 in the assay on HT-29 came to 4.5 µM; with BE it was 1.2 µM. Also, the results for the Ratio in assay [2] and in assay [3] were 1.1 and 1.3, respectively.

As for `NP(=O)(OCC1=CC(=O)c2ccccc2C1=O)N(CCBr)CCBr` (stereo not drawn), the k cat in assay [1] was found to be 46 s⁻¹. Also, the LC99 is 7.8 µM in the assay on HT-29 and 4.6 µM in the assay on BE. In addition, the figures for the Ratio in assay [2] and in assay [3] were 2 and 2.2, respectively.

The values are drawn from ChEMBL document CHEMBL1133441, “Development of novel quinone phosphorodiamidate prodrugs targeted to DT-diaphorase” (2000).
